Experimental findings from publication PMC2906681 (Biochemical pharmacology, 2010) are described below.

The structures appear in SMILES notation.

One series concerns TF-1/Shp2^E76K cells. As to the kind of experiment: Fluorescence uptake assay. Type of series: in vitro ADME. Conditions: 5 h incubation, ex/em 485/535 nm. An outline of the steps: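 TF-1/Shp2E76K cells (6 × 10^5 in 1 ml RPMI1640/10% FBS) were incubated 5 h at 37 °C/5% CO2 with test compound or DMSO. Fluorescence (485/535 nm) was read in the whole suspension, then in cell-free medium (supernatant plus washes) and in twice-washed pellets. Fraction totals were expressed relative to the 100 µM suspension, set as 100%. Two duplicate experiments (n = 4).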

The next series has as its target T1, Shp2 (Homo sapiens, UniProt Q06124).
T1 sequence (Q06124 1-593): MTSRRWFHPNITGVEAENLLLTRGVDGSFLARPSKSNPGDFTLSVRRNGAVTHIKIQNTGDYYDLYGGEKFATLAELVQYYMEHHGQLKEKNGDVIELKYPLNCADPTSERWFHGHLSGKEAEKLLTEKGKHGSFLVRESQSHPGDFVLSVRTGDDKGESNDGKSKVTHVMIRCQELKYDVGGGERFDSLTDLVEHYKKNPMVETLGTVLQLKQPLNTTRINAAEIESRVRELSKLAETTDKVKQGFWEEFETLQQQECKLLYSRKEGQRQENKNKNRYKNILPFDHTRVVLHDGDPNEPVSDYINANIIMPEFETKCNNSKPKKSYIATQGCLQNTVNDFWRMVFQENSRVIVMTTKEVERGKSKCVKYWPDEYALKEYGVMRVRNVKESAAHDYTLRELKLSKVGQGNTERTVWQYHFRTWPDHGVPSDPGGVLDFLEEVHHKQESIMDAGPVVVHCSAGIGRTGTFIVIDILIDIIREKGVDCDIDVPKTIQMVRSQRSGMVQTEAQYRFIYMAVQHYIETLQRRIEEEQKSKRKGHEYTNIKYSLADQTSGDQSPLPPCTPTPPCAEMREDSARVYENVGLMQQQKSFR
Put plainly: EGF-stimulated Shp2 PTP activity in immune complexes from MDA-MB-468 cells. The class given is cell-based. As to conditions: 20 µM pre-treatment overnight, EGF 50 ng/ml 10 min. A digest of the protocol:
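Sub-confluent MDA-MB-468 cells were serum-starved 18 h in DMEM/0.1% BSA, pretreated overnight with test compound (20 or 100 µM), then EGF-stimulated (50 ng/ml, 10 min). Lysate (0.2 mg, Hepes pH 7.4 PTP lysis buffer) was immunoprecipitated with anti-Shp2/protein G for 2 h at 4 °C and washed. Complexes were reacted with 50 µM DiFMUP for 20 min at room temperature, and DiFMU fluorescence was read. Pellets were immunoblotted for Shp2. Two experiments, duplicates.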

A further series relates to HT-29 cells. Put plainly: Cell growth assay. Type of series: cell-based. Conditions: for fraction of inhibition: 4 days. An outline of the steps: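 HT-29 cells at 1,000 cells/well, in triplicate, in RPMI1640/10% FBS with IFN-γ (100 U/ml) and/or test compound or vehicle. Compound volume kept ≤0.1% of total. Incubated 4 days at 37 °C/5% CO2. Relative viable cell number was read by CellTiterGlo luminescence. Synergism of the two agents was calculated with the Bliss definition.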

Consider `COC(=O)c1cccc(N/N=C2\C(=O)Nc3ccc(S(=O)(=O)NCc4ccc(F)cc4)cc32)c1` [SPI-112Me, (Z)-3-(2-(5-(N-(4-fluorobenzyl)sulfamoyl)-2-oxoindolin-3-ylidene)hydrazinyl)benzoic acid methyl ester], for which, in the series on TF-1/Shp2^E76K cells, the “fluorescent signal associated with the cell pellets” value is listed as “substantial amount”. For the same molecule, the “reduction of EGF-stimulated Shp2 PTP activity” value at Shp2 worked out at 77%. Also, the fraction of inhibition in the series with HT-29 cells (6.25 µM SPI-112Me alone) came to 0.32; in the series with HT-29 cells (6.25 µM SPI-112Me plus IFN-γ 100 U/ml) it was 0.57; in the series on HT-29 cells (12.5 µM SPI-112Me alone), 0.71; in the series on HT-29 cells (12.5 µM SPI-112Me plus IFN-γ 100 U/ml) it was 0.84. Moreover, in the series on HT-29 cells (IFN-γ 100 U/ml plus SPI-112Me), the “combination effect with IFN-γ on inhibition of cell growth (Bliss)” value is “synergistic”.
